Measured values reported in the M2OR odorant receptor database.

What was measured:
Details in all cases: stereoisomer not certain
OR1A2 (Homo sapiens) = target: T1, OR1A2 (Homo sapiens) (UniProt Q9Y585)
T1 sequence (whole entry): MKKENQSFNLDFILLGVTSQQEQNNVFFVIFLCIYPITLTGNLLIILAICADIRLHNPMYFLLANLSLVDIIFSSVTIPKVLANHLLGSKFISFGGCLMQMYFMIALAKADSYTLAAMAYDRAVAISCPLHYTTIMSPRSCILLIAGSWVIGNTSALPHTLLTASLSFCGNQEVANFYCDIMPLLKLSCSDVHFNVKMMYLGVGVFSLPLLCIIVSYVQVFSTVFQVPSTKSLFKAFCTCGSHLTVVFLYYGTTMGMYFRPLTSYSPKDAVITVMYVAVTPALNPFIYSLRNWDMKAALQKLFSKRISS
Outline: (§1)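 Each receptor–molecule pair is labelled responsive or non-responsive (inactive) according to whether the original authors judged the measured signal statistically different from baseline. The data were taken from the main text and supplementary material of published papers and checked for typos and inconsistencies. Assay methods differed by source, with transient luciferase assays in mammalian cell lines being common.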

OR1A2 G256C W293C = tested on: OR1A2 G256C W293C
Outline: as §1

OR1B1 = tested on: OR1B1
Sequence of OR1B1 (as listed by the source): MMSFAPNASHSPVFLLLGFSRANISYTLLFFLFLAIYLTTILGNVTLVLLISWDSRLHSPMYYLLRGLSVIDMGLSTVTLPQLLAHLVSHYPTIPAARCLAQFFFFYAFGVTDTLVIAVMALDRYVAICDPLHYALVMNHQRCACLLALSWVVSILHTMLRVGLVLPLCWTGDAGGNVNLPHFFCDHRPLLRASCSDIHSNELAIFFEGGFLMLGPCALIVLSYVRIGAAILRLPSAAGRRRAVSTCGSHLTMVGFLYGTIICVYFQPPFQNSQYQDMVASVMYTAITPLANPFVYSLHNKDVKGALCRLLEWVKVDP
Outline: as §1

OR1C1 (Homo sapiens) = OR1C1 (Homo sapiens) (UniProt Q15619)
Sequence of OR1C1 (Homo sapiens) (Q15619 whole entry): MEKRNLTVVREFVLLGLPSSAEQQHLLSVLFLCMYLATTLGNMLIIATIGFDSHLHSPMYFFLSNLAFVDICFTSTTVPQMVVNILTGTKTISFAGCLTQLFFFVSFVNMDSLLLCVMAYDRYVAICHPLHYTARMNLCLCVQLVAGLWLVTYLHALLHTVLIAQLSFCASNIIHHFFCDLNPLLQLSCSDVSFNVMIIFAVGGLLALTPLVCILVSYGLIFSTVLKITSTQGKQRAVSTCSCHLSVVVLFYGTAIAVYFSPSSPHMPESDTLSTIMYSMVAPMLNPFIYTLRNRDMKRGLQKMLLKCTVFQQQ
Outline: as §1

OR1D2 (Homo sapiens) = target: T2, OR1D2 (Homo sapiens) (UniProt P34982)
T2 sequence (whole entry): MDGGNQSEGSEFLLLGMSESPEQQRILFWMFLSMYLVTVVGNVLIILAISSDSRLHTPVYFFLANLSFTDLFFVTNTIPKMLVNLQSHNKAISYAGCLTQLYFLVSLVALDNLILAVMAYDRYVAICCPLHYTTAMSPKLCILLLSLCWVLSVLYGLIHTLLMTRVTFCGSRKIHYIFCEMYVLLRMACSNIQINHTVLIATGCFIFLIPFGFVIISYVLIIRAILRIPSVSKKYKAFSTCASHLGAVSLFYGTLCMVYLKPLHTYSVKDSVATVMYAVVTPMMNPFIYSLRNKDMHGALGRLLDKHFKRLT
Outline: as §1

OR1D5 (Homo sapiens) = OR1D5 (Homo sapiens) (UniProt P58170)
Sequence of OR1D5 (Homo sapiens) (P58170 whole entry): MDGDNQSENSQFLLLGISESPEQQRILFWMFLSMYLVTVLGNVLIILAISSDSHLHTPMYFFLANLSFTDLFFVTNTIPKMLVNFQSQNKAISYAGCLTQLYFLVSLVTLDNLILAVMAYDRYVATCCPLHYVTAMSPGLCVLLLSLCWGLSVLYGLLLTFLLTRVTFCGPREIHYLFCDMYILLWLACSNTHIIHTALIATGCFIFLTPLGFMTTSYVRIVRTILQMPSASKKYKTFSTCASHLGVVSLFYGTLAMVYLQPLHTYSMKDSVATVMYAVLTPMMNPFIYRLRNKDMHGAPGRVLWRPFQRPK
Outline: as §1

OR1E1 (Homo sapiens) = OR1E1 (Homo sapiens) (UniProt P30953)
Sequence of OR1E1 (Homo sapiens) (P30953 whole entry): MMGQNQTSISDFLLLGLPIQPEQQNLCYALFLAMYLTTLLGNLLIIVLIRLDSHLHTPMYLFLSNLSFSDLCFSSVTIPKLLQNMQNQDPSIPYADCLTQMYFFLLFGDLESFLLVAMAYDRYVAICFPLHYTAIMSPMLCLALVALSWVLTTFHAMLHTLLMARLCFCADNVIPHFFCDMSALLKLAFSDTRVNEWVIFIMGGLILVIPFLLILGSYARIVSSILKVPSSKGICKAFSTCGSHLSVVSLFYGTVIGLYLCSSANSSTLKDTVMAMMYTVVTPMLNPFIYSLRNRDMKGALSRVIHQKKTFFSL
Outline: as §1

OR1E2 (Homo sapiens) = OR1E2 (Homo sapiens) (UniProt P47887)
Sequence of OR1E2 (Homo sapiens) (P47887 whole entry): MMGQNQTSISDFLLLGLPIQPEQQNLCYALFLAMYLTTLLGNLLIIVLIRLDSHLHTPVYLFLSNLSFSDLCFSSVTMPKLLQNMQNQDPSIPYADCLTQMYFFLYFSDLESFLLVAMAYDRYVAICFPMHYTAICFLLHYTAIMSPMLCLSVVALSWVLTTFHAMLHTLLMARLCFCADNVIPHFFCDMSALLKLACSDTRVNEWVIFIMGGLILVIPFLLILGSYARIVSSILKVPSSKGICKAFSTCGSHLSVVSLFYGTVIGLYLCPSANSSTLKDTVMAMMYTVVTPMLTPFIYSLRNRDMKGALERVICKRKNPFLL
Outline: as §1

OR1E2 = tested on: OR1E2
Sequence of OR1E2 (as listed by the source): as the sequence (P47887 whole entry) above, with C27R counted along it
Outline: as §1

OR1D4 (Homo sapiens) = OR1D4 (Homo sapiens) (UniProt P47884)
Sequence of OR1D4 (Homo sapiens) (P47884 whole entry): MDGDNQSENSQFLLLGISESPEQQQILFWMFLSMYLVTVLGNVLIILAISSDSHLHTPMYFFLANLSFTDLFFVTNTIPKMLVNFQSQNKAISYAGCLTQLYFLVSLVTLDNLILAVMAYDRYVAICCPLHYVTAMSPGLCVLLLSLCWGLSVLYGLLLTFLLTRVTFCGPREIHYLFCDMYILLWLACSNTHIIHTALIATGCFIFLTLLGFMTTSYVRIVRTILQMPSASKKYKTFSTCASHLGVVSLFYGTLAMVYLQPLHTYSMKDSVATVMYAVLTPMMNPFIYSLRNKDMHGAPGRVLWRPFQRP
Outline: as §1
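Note: active if original authors judged signal statistically different from baseline.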

Q: Which “odorant receptor agonist call” value (OR1A2 (Homo sapiens)) does the source give for CCCCC(Br)C(=O)O (stereo not given) here?
A: Its value is “inactive”.

Q: Which “odorant receptor agonist call” value (OR1A2 (Homo sapiens)) does the source give for CCCC(Br)C(=O)O (stereo not given) here?
A: Its value is “inactive”.

Q: With CCC(Br)C(=O)O (stereo not given) as the compound, how does the “odorant receptor agonist call” value (OR1A2 (Homo sapiens)) read?
A: Its value is “inactive”.

Q: O=C([O-])Cc1ccccc1 was tested. Which “odorant receptor agonist call” value (OR1A2 (Homo sapiens)) did it give?
A: The value was “inactive”.

Q: Which “odorant receptor agonist call” value (OR1A2 (Homo sapiens)) does the source give for C=CCOC(=O)Cc1ccccc1 here?
A: The value was “inactive”.

Q: What about the “odorant receptor agonist call” value (OR1A2 G256C W293C) of the same compound?
A: The value was “inactive”.

Q: And the “odorant receptor agonist call” value (OR1B1)?
A: Its value is “inactive”.

Q: What about the “odorant receptor agonist call” value (OR1C1 (Homo sapiens)) of the same compound?
A: The value was “inactive”.

Q: What about the “odorant receptor agonist call” value (OR1D2 (Homo sapiens)) of the same compound?
A: The value was “inactive”.

Q: And the “odorant receptor agonist call” value (OR1D5 (Homo sapiens))?
A: Its value is “inactive”.

Q: And the “odorant receptor agonist call” value (OR1E1 (Homo sapiens))?
A: The value was “inactive”.

Q: And the “odorant receptor agonist call” value (OR1E2 (Homo sapiens))?
A: Its value is “inactive”.

Q: What about the “odorant receptor agonist call” value (OR1E2) of the same compound?
A: Its value is “inactive”.

Q: Which “odorant receptor agonist call” value (OR1D2 (Homo sapiens)) does the source give for O=CC=Cc1ccccc1 here?
A: The value was “inactive”.

Q: How did the “odorant receptor agonist call” value (OR1A2 (Homo sapiens)) turn out when CCCCCCC(Br)C(=O)O (stereo not given) was run?
A: The value was “inactive”.

Q: O=Cc1ccccc1 was tested. Which “odorant receptor agonist call” value (OR1D2 (Homo sapiens)) did it give?
A: Its value is “inactive”.

Q: Which “odorant receptor agonist call” value (OR1A2 (Homo sapiens)) does the source give for Cc1c([N+](=O)[O-])c(C)c([N+](=O)[O-])c(C(C)(C)C)c1[N+](=O)[O-] here?
A: Its value is “inactive”.

Q: What about the “odorant receptor agonist call” value (OR1B1) of the same compound?
A: The value was “inactive”.

Q: And the “odorant receptor agonist call” value (OR1C1 (Homo sapiens))?
A: Its value is “inactive”.

Q: What about the “odorant receptor agonist call” value (OR1D4 (Homo sapiens)) of the same compound?
A: The value was “inactive”.

Q: And the “odorant receptor agonist call” value (OR1D5 (Homo sapiens))?
A: Its value is “inactive”.

Q: What about the “odorant receptor agonist call” value (OR1E2 (Homo sapiens)) of the same compound?
A: The value was “inactive”.

Q: Which “odorant receptor agonist call” value (OR1A2 (Homo sapiens)) does the source give for CC(C=O)Cc1ccc2c(c1)OCO2 (stereo not given) here?
A: The value was “active”.

Q: What about the “odorant receptor agonist call” value (OR1D2 (Homo sapiens)) of the same compound?
A: Its value is “inactive”.

Q: ClC=CCl was tested. Which “odorant receptor agonist call” value (OR1A2 (Homo sapiens)) did it give?
A: The value was “inactive”.
